According to PubChem BioAssay AID2646 (Broad Institute, 2010):
Active and inactive are the calls of the source.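 How the source made its calls: active means mean cAMP rise at 10 µM above half of the positive control's rise; inactive means the rest.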

Test system: human washed platelets, cAMP competitive ELISA, 5 min
Experiment: platelet cAMP elevation by single compound, confirmation, counter-screen for platelet activation inhibitor project, cell-based, competitive ELISA, PGE1 reference (AID 2646)
Conditions: at 10 µM; active compounds read high
Summary of the method: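 test system = washed human donor platelets | buffer or medium = lysis in 0.1 M HCl with 0.5% Triton X-100 | dosing = single compound dose of 10 µM | times = 5 min treatment | technique = competitive cAMP ELISA of platelet lysates, optical density | controls = 1 µM PGE1 as positive, 0.3% DMSO as neutral control | repeats = duplicate samples per compound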

CCCC(=O)Nc1cccc(NC(=O)c2ccccc2Br)c1
cAMP elevation, % of PGE1: 43.9% (inactive)
